Reference: ChEMBL document CHEMBL2203053, “DNA binding acridine-thiazolidinone agents affecting intracellular glutathione” (Bioorg Med Chem, 2012)
Calls of active or inactive are those of the source. The rule behind the calls is not given here.

Key:
[1] = tested on: Nucleic Acid; experiment: Ratio of acridine orange K to compound K for calf thymus DNA by spectrofluorimetry based McGhee von Hippel method; format: nucleic-acid assay; conditions: Bos taurus
[2] = tested on: HL-60; experiment: Cell cycle arrest in human HL60 cells assessed as accumulation at S phase at 1 uM after 48 hrs by propidium iodide staining based flow cytometry (reference value: 38.96%); format: functional
[3] = tested on: HL-60; experiment: Cell cycle arrest in human HL60 cells assessed as accumulation at G1 phase at 1 uM after 48 hrs by propidium iodide staining based flow cytometry (reference value: 48.14%); format: functional
[4] = Binding affinity to NAC assessed as second order rate constant at 1 mM at pH 7 after 10 mins by UV-visible spectrophotometry
Method in brief: (§1)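 Reaction with N-acetyl-L-cysteine was run in 100 mM Tris/HCl containing 50% DMSO at 25 °C, with final 2c at 20 µM and NAC at 1 mM. pH was 6.0, 6.5 or 7.0. Spectral change was monitored by UV–vis, with the mixture held 10 min. Second-order rate constants k2 (M⁻¹ s⁻¹) are reported.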

[5] = tested on: L1210; experiment: Cytotoxicity against mouse L1210 cells after 48 hrs by MTT assay; format: functional, cell-based; conditions: L1210, 48 h
Method in brief: (§2)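 HL-60, L1210 and A2780 cells were grown in RPMI 1640 with 10% FBS, penicillin and streptomycin at 37 °C, 5% CO₂; HL-60 and A2780 medium also had 2 mM glutamine. Cells were exposed to 0–30 µM for 48 or 72 h. Viability was read by MTT microculture tetrazolium assay and IC50 was determined.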

[6] = tested on: HL-60; experiment: Induction of cell death in human HL60 cells assessed as early apoptotic cells at 4 uM after 24 hrs by FDA/PI staining based flow cytometer (reference value: 3.96%); format: functional
[7] = tested on: A2780; experiment: Cytotoxicity against human A2780 cells after 72 hrs by MTT assay; format: functional, cell-based; conditions: A2780, 72 h; method in brief: as §2
[8] = tested on: HL-60; experiment: Induction of cell death in human HL60 cells assessed as viable cells at 2 uM after 24 hrs by FDA/PI staining based flow cytometer (reference value: 90.16%); format: functional; conditions: HL-60, 24 h, read-out: Activity
[9] = Binding affinity to NAC assessed as second order rate constant at 1 mM at pH 6.5 after 10 mins by UV-visible spectrophotometry; method in brief: as §1
[10] = tested on: HL-60; experiment: Induction of cell death in human HL60 cells assessed as necrotic cells at 2 uM after 24 hrs by FDA/PI staining based flow cytometer (reference value: 5.87%); format: functional
[11] = tested on: Nucleic Acid; experiment: Binding affinity to calf thymus DNA assessed as melting temperature at 5 uM at pH 7.1 by thermal denaturation assay; format: nucleic-acid assay; conditions: Bos taurus
[12] = tested on: HL-60; experiment: Cell cycle arrest in human HL60 cells assessed as accumulation at S phase at 0.5 uM after 48 hrs by propidium iodide staining based flow cytometry (reference value: 38.96%); format: functional
[13] = tested on: L1210; experiment: Cytotoxicity against mouse L1210 cells after 72 hrs by MTT assay; format: functional, cell-based; conditions: L1210, 72 h; method in brief: as §2
[14] = tested on: HL-60; experiment: Induction of oxidative stress in human HL60 cells assessed as superoxide production at 5 uM after 1 hr by DHE dye based fluorescence microscopy; format: functional, cell-based
Method in brief: (§3)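 HL-60 cells (4 × 10⁵) were cultured 24 h at 37 °C, then given 5 µM for 1 h, with or without 6 h pretreatment with 10 µM L-buthionine-sulfoximine. Dihydroethidium (20 µM) was then added for 20 min at 37 °C. Cells were washed in PBS and superoxide was viewed by fluorescence microscopy. Menadione served as positive control.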

[15] = tested on: NIH3T3; experiment: Cytotoxicity against mouse NIH/3T3 cells after 72 hrs by MTT assay; format: cell-based; conditions: NIH3T3, 72 h
[16] = tested on: Nucleic Acid; experiment: Binding affinity to calf thymus DNA assessed as hypochromicity at 25 uM by UV-visible spectrophotometry; format: nucleic-acid assay; conditions: Bos taurus
Method in brief: (§4)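 Absorption spectra were taken in 0.01 M Tris buffer, pH 7.4. Compounds were diluted from DMSO stock to a final 25 µM. Sonicated calf thymus DNA in TE buffer was added at 0–30 µM bp, with concentration set by A260. Shift of λmax (free vs bound) and % hypochromicity were recorded.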

[17] = tested on: HL-60; experiment: Induction of necrosis in human HL60 cells assessed as cell shrinking at 2.5 uM after 24 hrs by propidium iodide staining based fluorescence microscopy; format: functional
[18] = tested on: A2780; experiment: Drug uptake in human A2780 cells at 5 uM after 4 hrs by Hoechst staining based fluorescence microscopy; format: ADME, cell-based; conditions: a2780, 4 h
[19] = tested on: HL-60; experiment: Cytotoxicity against BSO pretreated human HL60 cells assessed as cell viability at 1 uM treated 6 hrs after BSO addition measured after 48 hrs by trypan blue exclusion assay; format: functional, cell-based
Method in brief: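 HL-60 cells were pretreated 6 h with L-buthionine-sulfoximine (10 µM), then exposed to 1.5, 3.0 or 1.0 µM compound for 48 h. Viable cells were counted by trypan blue staining and expressed as percentage of all cells.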

[20] = tested on: HL-60; experiment: Cell cycle arrest in human HL60 cells assessed as accumulation at sub G0 phase at 1 uM after 48 hrs by propidium iodide staining based flow cytometry (reference value: 1.93%); format: functional
[21] = tested on: Nucleic Acid; experiment: Ratio of proflavine K to compound K for calf thymus DNA by spectrofluorimetry based McGhee von Hippel method; format: nucleic-acid assay; conditions: Bos taurus
[22] = tested on: HL-60; experiment: Cytotoxicity against human HL60 cells after 72 hrs by MTT assay; format: functional, cell-based; conditions: HL-60, 72 h; method in brief: as §2
[23] = tested on: HL-60; experiment: Cell cycle arrest in human HL60 cells assessed as accumulation at G2 phase at 1 uM after 48 hrs by propidium iodide staining based flow cytometry (reference value: 12.90%); format: functional
[24] = tested on: HL-60; experiment: Cell cycle arrest in human HL60 cells assessed as accumulation at G2 phase at 0.5 uM after 48 hrs by propidium iodide staining based flow cytometry (reference value: 12.90%); format: functional
[25] = tested on: HL-60; experiment: Drug uptake in human HL60 cells at 10 uM after 10 to 60 mins by RP-HPLC analysis; format: ADME, cell-based; conditions: hl-60, 10 µM
Method in brief: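 HL-60 cells (2 × 10⁶/mL) were exposed to 10 µM for 10 or 60 min, washed twice in PBS and extracted with methanol (1 h, 4 °C). Extract was centrifuged at 6700 × g and injected (20 µL) onto a C18 RP-HPLC column. Mobile phase was methanol/50 mM ammonium formate 80:20, pH 4.5, at 0.5 mL/min and 25 °C, with detection at 370 nm.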

[26] = tested on: HL-60; experiment: Cytotoxicity against human HL60 cells after 48 hrs by MTT assay; format: functional, cell-based; conditions: HL-60, 48 h; method in brief: as §2
[27] = tested on: HL-60; experiment: Induction of cell death in human HL60 cells assessed as late apoptotic cells at 4 uM after 24 hrs by FDA/PI staining based flow cytometer (reference value: 0.01%); format: functional
[28] = tested on: HL-60; experiment: Induction of cell death in human HL60 cells assessed as early apoptotic cells at 2 uM after 24 hrs by FDA/PI staining based flow cytometer (reference value: 3.96%); format: functional
[29] = tested on: Nucleic Acid; experiment: Binding affinity to calf thymus DNA assessed as binding constant by spectrofluorimetry based McGhee von Hippel method; format: nucleic-acid assay; conditions: Bos taurus
Method in brief: (§5)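 Fluorescence titration used compound at 26.7 µM in 0.01 M Tris buffer (pH 7.4, 24 °C). ctDNA was added stepwise from 0 to 32 µM bp at 2 µM intervals until spectra stopped changing. Excitation was 384 nm and emission was read at 410–470 nm. Binding constant K was derived by the McGhee–von Hippel method from Scatchard plot data.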

[30] = tested on: HL-60; experiment: Decrease in intracellular glutathione level in human HL60 cells at 1 uM after 2 to 24 hrs by spectrophotometric analysis; format: functional, cell-based
[31] = tested on: HL-60; experiment: Cell cycle arrest in human HL60 cells assessed as accumulation at sub G0 phase at 0.5 uM after 48 hrs by propidium iodide staining based flow cytometry (reference value: 1.93%); format: functional
[32] = Binding affinity to NAC assessed as second order rate constant at 1 mM at pH 6 after 10 mins by UV-visible spectrophotometry; method in brief: as §1
[33] = tested on: HL-60; experiment: Induction of cell death in human HL60 cells assessed as viable cells at 4 uM after 24 hrs by FDA/PI staining based flow cytometer (reference value: 90.16%); format: functional; conditions: HL-60, 24 h, read-out: Activity
[34] = tested on: A2780; experiment: Cytotoxicity against human A2780 cells after 48 hrs by MTT assay; format: functional, cell-based; conditions: A2780, 48 h; method in brief: as §2
[35] = tested on: Nucleic Acid; experiment: Ratio of daunomycin K to compound K for calf thymus DNA by spectrofluorimetry based McGhee von Hippel method; format: nucleic-acid assay; conditions: Bos taurus
[36] = tested on: Nucleic Acid; experiment: Binding affinity to calf thymus DNA assessed as bathochromic shift at 25 uM by UV-visible spectrophotometry; format: nucleic-acid assay; conditions: Bos taurus; method in brief: as §4
[37] = tested on: Nucleic Acid; experiment: Binding affinity to calf thymus DNA assessed as intercalation at 26.7 uM by fluorometric titration analysis; format: nucleic-acid assay; conditions: Bos taurus; method in brief: as §5
[38] = tested on: HL-60; experiment: Cytotoxicity against human HL60 cells after 48 hrs using trypan blue exclusion staining by DCC method; format: functional, cell-based; conditions: HL-60, 48 h
Method in brief: (§6)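 For trypan blue dye-exclusion direct cell counting, HL-60 cells were seeded at 1 × 10⁵ cells/mL. Compound at 0–10 µM, or 1% DMSO control, was added after 24 h. Viable counts were taken after 24, 48 and 72 h. IC50 (50% inhibition of viability) came from growth curves, as mean ± S.D., n = 3.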

[39] = tested on: HL-60; experiment: Cell cycle arrest in human HL60 cells assessed as accumulation at G1 phase at 0.5 uM after 48 hrs by propidium iodide staining based flow cytometry (reference value: 48.14%); format: functional
[40] = tested on: HL-60; experiment: Drug uptake in human HL60 cells at 5 uM after 4 hrs by Hoechst staining based fluorescence microscopy; format: ADME, cell-based; conditions: hl-60, 4 h
Method in brief: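 HL-60 cells were exposed to 5 µM for 4 h at 37 °C, 5% CO₂, then washed in PBS. Intrinsic blue fluorescence was viewed by optical and fluorescence microscopy. Untreated control cells were stained with Hoechst 33342 (10 µM, 10 min).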

[41] = tested on: HL-60; experiment: Induction of cell death in human HL60 cells assessed as late apoptotic cells at 2 uM after 24 hrs by FDA/PI staining based flow cytometer (reference value: 0.01%); format: functional
[42] = tested on: HL-60; experiment: Induction of cell death in human HL60 cells assessed as necrotic cells at 4 uM after 24 hrs by FDA/PI staining based flow cytometer (reference value: 5.87%); format: functional
[43] = tested on: HL-60; experiment: Cytotoxicity against human HL60 cells after 72 hrs using trypan blue exclusion staining by DCC method; format: functional, cell-based; conditions: HL-60, 72 h; method in brief: as §6
[44] = tested on: HL-60; experiment: Induction of oxidative stress in BSO pretreated human HL60 cells assessed as superoxide production at 5 uM treated 6 hrs after BSO addition measured after 1 hr by DHE dye fluorescence microscopy; format: functional, cell-based; method in brief: as §3

Work on `COC(=O)/C=C1\S/C(=N\c2c3ccccc3nc3ccccc23)N(c2ccc(Br)cc2)C1=O` yielded a Ratio [1] of 10, an Activity [2] of 11.99% and an Activity [3] of 82.93%. The Activity [4] was 9.9 M⁻¹ s⁻¹, the IC50 [5] was 1700 nM and the Activity [6] was 19.57%. It also gave an IC50 [7] of 7700 nM, a viability at 2 µM [8] of 8.46% and an Activity [9] of 3.8 M⁻¹ s⁻¹. For the same compound, the Activity [10] was 22.87%, the Tm [11] was 81 °C and the Activity [12] was 38.4%. The IC50 [13] was 3100 nM, the Activity [14] was “Active” and the IC50 [15] was 3500 nM. For the same compound, the Activity [16] was 24.2%, the Activity [17] was “Active” and the Drug uptake [18] was “Active”. For the same compound, the Activity [19] was “Active”, the Activity [20] was 25.85% and the Ratio [21] was 10. The IC50 [22] was 1300 nM, the Activity [23] was 5.08% and the Activity [24] was 10.56%. For the same compound, the Drug uptake [25] was “Active”, the IC50 [26] was 1400 nM and the Activity [27] was 0.01%. For the same compound, the Activity [28] was 68.64%, the K [29] was 5.89 ×10⁶ /M and the Activity [30] was “Active”. The Activity [31] was 21.7%, the Activity [32] was 2 M⁻¹ s⁻¹ and the viability at 4 µM [33] was 17.8%. For the same compound, the IC50 [34] was 12500 nM, the Ratio [35] was 10 and the Activity [36] was “Active”. The Activity [37] was “Active”, the IC50 [38] was 1600 nM and the Activity [39] was 51.04%. The Drug uptake [40] was “Active”, the Activity [41] was 0.03% and the Activity [42] was 62.62%. For the same compound, the IC50 [43] was 900 nM and the Activity [44] was “Active”.
